In test [1] the test system is Punta Toro virus. Put plainly: Antiviral activity against Punta Toro virus Adames infected Syrian golden hamster assessed as animals with detectable virus level in liver at 30 mg/kg, […] measured on day 4 of viral infection. The class given is functional. The note with it: route oral.
The test system of test [2] is Punta Toro virus. Put plainly: Antiviral activity against 5000 PFU Punta Toro virus Adames infected C57BL/6 mouse assessed as animals with detectable virus level in liver at 30 mg/kg, po twice daily administered 24 hrs post viral challenge measured on day 3 of viral infection. The class given is functional. In a few lines:
(§1)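 Mice were infected subcutaneously with PTV and dosed by oral gavage twice daily; 5 per group (10 placebo) were killed on day 3 or 4. Liver homogenate or serum was serially diluted onto triplicate LLC-MK2 monolayers, and CPE was read 6–8 days later. 50% endpoints gave log10 CCID50 per 0.1 g liver or 0.1 ml serum. Detection range was 2.8–9.5; undetectable samples were assigned <2.8.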

For test [3], the system named is Punta Toro virus. Put plainly: Antiviral activity against 50 PFU Punta Toro virus Adames infected C57BL/6 mouse assessed as mean viral titer per 0.1 g of liver at 10 mg/kg, po twice daily administered 24 hrs post viral challenge measured on day 3 of viral infection. The class given is functional. In a few lines:
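Mice were infected subcutaneously with PTV and dosed by oral gavage twice daily with drug in 0.4% CMC. Five per group (10 placebo) were sacrificed on day 3 or 4. Serially diluted liver homogenate or serum went into triplicate LLC-MK2 wells, and CPE 50% endpoints were read at 6–8 days. The range was 2.8–9.5 log10 CCID50/0.1 g or 0.1 ml, with undetectable samples set to 2.8 and saturated samples to 9.5.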

The test system of test [4] is Punta Toro virus. Put plainly: Antiviral activity against 50 PFU Punta Toro virus Adames infected C57BL/6 mouse assessed as animals with detectable virus level in serum at 30 mg/kg, po twice daily administered 24 hrs post viral challenge measured on day 3 of viral infection. The class given is functional. An outline of the steps: (§2)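 T-705 was suspended in 0.4% carboxymethylcellulose and given by oral gavage twice daily. Mice were infected subcutaneously with PTV. Five mice per group (10 placebo) were sacrificed on day 3 or 4. Liver homogenate or serum was serially diluted onto triplicate LLC-MK2 monolayers, and CPE was read at 6–8 days. The detection limit was 2.8 log10 CCID50 per 0.1 g liver or 0.1 ml serum.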

Test [5] concerns Punta Toro virus. As to the kind of experiment: Antiviral activity against Punta Toro virus Adames assessed as inhibition of virus-induced visual cytopathic effect after 3 to 5 days. The class given is functional, organism-based. An outline of the steps: (§3)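 Virus in medium with 2% FBS was used at the CCID50 that gave maximal CPE. Half-log drug dilutions (DMSO stock, ≤1% DMSO at the top concentration) were added at infection. EC50 was derived by regression analysis.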
(In general: Protection from cytopathic effect is a common read-out in antiviral testing.)

In test [6] the test system is Sandfly fever Naples virus. As to the kind of experiment: Antiviral activity against Sandfly fever Naples virus assessed as inhibition of virus-induced visual cytopathic effect after 3 to 5 days. The format is functional, organism-based. In a few lines: as §3
Test [7] relates to Pichinde virus. Put plainly: Antiviral activity against Pichinde virus An 4763 infected Syrian golden hamster assessed as animals with detectable virus level in serum at 20 mg/kg, po twice daily for 7 days administered 24 hrs post viral-challenge measured on day 7 of viral infection. The class given is functional. An outline of the steps:
(§4)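 Hamsters (groups of 15, placebo 25-30) were dosed orally by gavage twice daily (drug suspended in 0.4% CMC) after bilateral intraperitoneal challenge with 65 PFU. Five per group were killed on day 7. Liver homogenate or serum was serially diluted onto triplicate B-SC-1 wells, CPE was read at 6-8 days, and the 50% endpoint was taken. Range was 2.8-9.5 log10 CCID50/0.1 g or 0.1 ml, with undetectable assigned <2.8.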

Test [8] concerns Pichinde virus. Put plainly: Antiviral activity against Pichinde virus An 4763 infected Syrian golden hamster assessed as mean serum ALT levels at 50 mg/kg, po twice daily for 7 days administered 72 hrs post viral-challenge measured on day 7 of viral infection measured on day 7 of viral infection. The format is functional. An outline of the steps: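 Hamsters were challenged intraperitoneally (bilateral, 65 PFU) and given twice-daily oral gavage doses (0.4% CMC vehicle). Five per group were sacrificed on day 7 and serum was collected. Serum ALT activity was measured by kinetic assay. Three sham-infected animals set the baselines.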

In test [9] the test system is Pichinde virus. As to the kind of experiment: Antiviral activity against Pichinde virus An 4763 infected Syrian golden hamster assessed as mean day of death at 50 mg/kg, po twice daily for 7 days administered 72 hrs post viral-challenge measured on day 7 of viral infection. The format is functional. An outline of the steps: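 Groups of 15 hamsters (placebo 25-30) were challenged intraperitoneally (bilateral, 65 PFU) and dosed twice daily by oral gavage in 0.4% CMC for 5 to 7 days.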

In test [10] the test system is Pichinde virus. As to the kind of experiment: Antiviral activity against Pichinde virus An 4763 infected Syrian golden hamster assessed as mean viral titer per 0.1 g of liver at 50 mg/kg, po twice daily for 7 days administered 72 hrs post viral-challenge measured on day 7 of viral infection. The class given is functional. An outline of the steps: as §4
In test [11] the test system is Pichinde virus. As to the kind of experiment: Antiviral activity against Pichinde virus An 4763 infected Syrian golden hamster assessed as mean viral titer per 0.1 mL of serum at 50 mg/kg, po twice daily for 7 days administered 72 hrs post viral-challenge measured on day 7 of viral infection. The class given is functional. An outline of the steps:
as §4

The test system of test [12] is Pichinde virus. As to the kind of experiment: Antiviral activity against Pichinde virus An 4763 infected Syrian golden hamster assessed as mean viral titer per 0.1 mL of serum at 20 mg/kg, po twice daily for 7 days administered 72 hrs post viral-challenge measured on day 7 of viral infection. The class given is functional. In a few lines: as §4
Test [13] relates to Punta Toro virus. Put plainly: Antiviral activity against 500 PFU Punta Toro virus Adames infected C57BL/6 mouse assessed as mean day of death at 10 mg/kg, po twice daily for 5 days administered 24 hrs post viral challenge. The class given is functional. In a few lines:
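Groups of 15 mice (25–30 placebo) were inoculated subcutaneously with PTV. Drug in 0.4% carboxymethylcellulose was given by oral gavage twice daily.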

Test [14] deals with Punta Toro virus. Put plainly: Antiviral activity against 500 PFU Punta Toro virus Adames infected C57BL/6 mouse assessed as mean viral titer per 0.1 g of liver at 10 mg/kg, po twice daily administered 24 hrs post viral challenge measured on day 3 of viral infection. The format is functional. In a few lines:
as §1

Test [15] concerns Punta Toro virus. As to the kind of experiment: Antiviral activity against 500 PFU Punta Toro virus Adames infected C57BL/6 mouse assessed as mean viral titer per 0.1 mL of serum at 10 mg/kg, po twice daily administered 24 hrs post viral challenge measured on day 3 of viral infection. The class given is functional. In a few lines: as §1
In test [16] the test system is Punta Toro virus. Put plainly: Antiviral activity against 500 PFU Punta Toro virus Adames infected C57BL/6 mouse assessed as animals with detectable virus level in serum at 10 mg/kg, po twice daily administered 24 hrs post viral challenge measured on day 3 of viral infection. The format is functional. An outline of the steps: as §2
The test system of another test is Junin virus. As to the kind of experiment: Antiviral activity against Junin virus Candid-1 in Vero cells assessed as inhibition of virus-induced visual cytopathic effect after 7 to 8 days. The following applies: Mammarenavirus juninense, Candid-1, Vero. The format is functional, organism-based.
In test [17] the test system is Pichinde virus. As to the kind of experiment: Antiviral activity against Pichinde virus An 4763 in Vero cells assessed as inhibition of virus-induced visual cytopathic effect after 7 to 8 days. The class given is functional, organism-based. In a few lines:
(§5)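 Subconfluent (50-70%) Vero cells were infected with virus in 2% FBS medium at the CCID50 giving maximal CPE. Half-log drug dilutions were added at infection. EC50 was obtained by regression analysis.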

Another test deals with Tacaribe virus. As to the kind of experiment: Antiviral activity against Tacaribe virus TRVL11573 in Vero cells assessed as inhibition of virus-induced visual cytopathic effect after 7 to 8 days. The note with it: Mammarenavirus tacaribeense. The format is functional, organism-based. In a few lines: as §5
Test [18] deals with Pichinde virus. As to the kind of experiment: Antiviral activity against Pichinde virus An 4763 infected Syrian golden hamster assessed as mean viral titer per 0.1 g of liver at 20 mg/kg, po twice daily for 7 days administered 24 hrs post viral-challenge measured on day 7 of viral infection. The class given is functional. In a few lines: as §4
Test [19] concerns Pichinde virus. Put plainly: Antiviral activity against Pichinde virus An 4763 infected Syrian golden hamster assessed as animals with detectable virus level in liver at 50 mg/kg, po twice daily for 7 days administered 24 hrs post viral-challenge measured on day 7 of viral infection. The format is functional. An outline of the steps: as §4

This passage reports Activity, log10CCID50 and EC50 results from ChEMBL document CHEMBL1154414, “In vitro and in vivo activities of T-705 against arenavirus and bunyavirus infections” (Antimicrob Agents Chemother, 2007).

A value given as a limit tells only on which side of the number the result lay.

In general, EC50 refers to the concentration needed to bring the measured effect to its halfway point. For `NC(=O)c1nc(F)cnc1O` [FAVIPIRAVIR], the Activity worked out at 40% in the test on Punta Toro virus [1]; 20% in the test with Punta Toro virus [2]; 80% in the test on Punta Toro virus [4]; 100% with Pichinde virus [7]; 411 IU/L with Pichinde virus [8]; 14.8 days in the test on Pichinde virus [9]. Further, the Activity was found to be 4.7 days in the test on Punta Toro virus [13], 100% in the test on Punta Toro virus [16] and 100% in the test on Pichinde virus [19]. Besides, the log10CCID50 is recorded as less than 2.8 with Punta Toro virus [3]; 6.8 in the test with Pichinde virus [10]; 6.6 in the test with Pichinde virus [11]; greater than 8.6 in the test on Pichinde virus [12]; less than 2.8 in the test with Punta Toro virus [14]; 7.1 in the test on Punta Toro virus [15]. The log10CCID50 in the test on Pichinde virus [18] was greater than 8.4. Moreover, the EC50 stood at 191 µM in the test on Punta Toro virus [5]; 115 µM in test [6]; 5 µM with Junin virus; 6 µM with Pichinde virus [17]; 6 µM with Tacaribe virus.
As for `NC(=O)c1ncn([C@@H]2O[C@H](CO)[C@@H](O)[C@H]2O)n1` [RIBAVIRIN], the Activity in the test with Punta Toro virus [1] was found to be 0%; in the test with Punta Toro virus [2], 20%; in the test with Punta Toro virus [4] it was 100%; in the test with Pichinde virus [7] it was 80%; with Pichinde virus [8] it was 15 IU/L; with Pichinde virus [9] it was 18.5 days. The Activity turned out to be 5 days with Punta Toro virus [13], 100% in the test on Punta Toro virus [16] and 100% with Pichinde virus [19]. Further, the log10CCID50 in the test with Punta Toro virus [3] is given as less than 3.3; with Pichinde virus [10] it was 6.5; in the test on Pichinde virus [11], 6; in the test on Pichinde virus [12] it was 6.8; in the test on Punta Toro virus [14], less than 2.9; with Punta Toro virus [15], 6.7. In addition, in the test with Pichinde virus [18], the log10CCID50 worked out at 6. The EC50 with Punta Toro virus [5] was 172 µM; in test [6], 90 µM; in the test with Junin virus, 11 µM; in the test on Pichinde virus [17], 13 µM; in the test on Tacaribe virus it was 10 µM.
